We go through twelve compounds from ChEMBL document CHEMBL2321735, “Synthesis and biological evaluation of halogenated curcumin analogs as potential nuclear receptor selective agonists” (Bioorg Med Chem, 2013).

The source made the active and inactive calls. The calls are words filed in the database; no cut-off is given here.

Experiment [1] has as its target T1, Vitamin D3 receptor (Homo sapiens) (UniProt P11473).
T1 sequence (whole entry): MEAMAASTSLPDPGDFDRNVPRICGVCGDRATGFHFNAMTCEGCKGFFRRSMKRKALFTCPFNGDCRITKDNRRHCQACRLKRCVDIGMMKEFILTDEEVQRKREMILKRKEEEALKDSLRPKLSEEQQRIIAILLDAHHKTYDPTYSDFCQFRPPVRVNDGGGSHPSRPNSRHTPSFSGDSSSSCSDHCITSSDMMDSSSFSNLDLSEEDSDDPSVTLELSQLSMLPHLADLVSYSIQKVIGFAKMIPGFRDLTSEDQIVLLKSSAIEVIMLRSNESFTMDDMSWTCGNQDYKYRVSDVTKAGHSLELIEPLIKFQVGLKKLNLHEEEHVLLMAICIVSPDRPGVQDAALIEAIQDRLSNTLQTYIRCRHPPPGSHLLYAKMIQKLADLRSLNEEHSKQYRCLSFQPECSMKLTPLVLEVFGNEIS
The experiment can be described thus: Agonist activity at human VDR expressed in human HCT116 cells assessed as CYP24A1 transcriptional activity at 20 to 40 uM after 24 hrs by luciferase reporter gene assay. In kind it is cell-based. Conditions: HCT-116. The method in brief: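 HCT-116 cells (DMEM, 10% FBS, 37 °C, 5% CO2) plated at 90,000 cells/well ~24 h before transfection with a firefly luciferase reporter carrying the natural human CYP24A1 promoter (2 VDREs) plus Renilla control. Treated 18 h after transfection with 3.75 x 10^-5 M compound, 10^-10 M 1,25D or DMSO for 24 h. Read-out is dual luciferase, firefly/Renilla x10,000. Triplicate wells.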

Experiment [2] concerns the target T1, Vitamin D3 receptor (Homo sapiens). Kind of experiment: Agonist activity at human VDR expressed in human HCT116 cells co-expressing VDRE assessed as XDR3 transcriptional activity at 20 to 40 uM after 24 hrs by luciferase reporter gene assay. In kind it is cell-based. Conditions: HCT-116. The method in brief: (§1)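 HCT-116 cells were transfected with a firefly luciferase plasmid holding two copies of the CYP3A4 XDR3 VDRE, plus a Renilla control. From 18 h post-transfection they were exposed to 3.75 x 10^-5 M compound, 10^-10 M 1,25D or DMSO in complete medium for 24 h. Dual-luciferase firefly/Renilla ratio. Three independent experiments, triplicate wells, mean ± SD.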

Experiment [3] has as its target T2, Retinoic acid receptor RXR-alpha (Homo sapiens) (UniProt P19793).
T2 sequence (whole entry): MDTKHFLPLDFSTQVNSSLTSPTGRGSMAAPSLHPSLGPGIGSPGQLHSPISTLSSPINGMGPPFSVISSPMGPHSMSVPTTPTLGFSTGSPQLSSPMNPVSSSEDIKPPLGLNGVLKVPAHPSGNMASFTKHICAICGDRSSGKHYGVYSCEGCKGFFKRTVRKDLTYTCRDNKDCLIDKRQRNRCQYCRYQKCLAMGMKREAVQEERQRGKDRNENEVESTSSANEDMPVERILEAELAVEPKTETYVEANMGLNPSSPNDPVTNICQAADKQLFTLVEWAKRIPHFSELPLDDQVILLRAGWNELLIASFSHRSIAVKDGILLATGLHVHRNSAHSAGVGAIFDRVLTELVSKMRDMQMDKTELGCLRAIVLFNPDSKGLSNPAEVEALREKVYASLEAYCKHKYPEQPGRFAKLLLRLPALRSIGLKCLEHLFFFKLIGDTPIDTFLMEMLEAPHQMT
Kind of experiment: Induction of RXRalpha-AD/RXRalpha-BD (unknown origin) homodimerization expressed in human HCT116 cells at 20 to 40 uM after 24 hrs by luciferase reporter gene assay. In kind it is cell-based. Conditions: HCT-116. Summed up: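 RXR–RXR homodimerization was measured by M2H in HCT-116 cells transfected with RXRα-AD prey, RXRα-BD bait, pFR-luc and Renilla control. […] Firefly luciferase was normalized to Renilla. Three independent experiments, triplicate samples, SD.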

Experiment [4] addresses T1, Vitamin D3 receptor (Homo sapiens). The experiment can be described thus: Agonist activity at human VDR expressed in human HCT116 cells assessed as induction of recruitment of DRIP205 at 20 to 40 uM after 24 hrs by mammalian two hybrid system based luciferase reporter gene assay. The class given is cell-based. Conditions: HCT-116. Summed up: (§2)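 M2H in HCT-116 used a VDR-AD prey with an SRC-1-BD or DRIP205-BD bait (50 ng each), 250 ng pFR-luc and 20 ng pRL-null per well. Cells were treated with 3.75 x 10^-5 M compound, 10^-10 M 1,25D or DMSO for 24 h. Firefly luciferase was normalized to Renilla. Duplicate experiments, triplicate samples, SD.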

For experiment [5] the target is unchanged. The experiment can be described thus: Agonist activity at human VDR expressed in human HCT116 cells assessed as induction of recruitment of SRC-1 at 20 to 40 uM after 24 hrs by mammalian two hybrid system based luciferase reporter gene assay. In kind it is cell-based. Conditions: HCT-116. Summed up:
as §2

A further experiment has as its target T3, Vitamin D3 receptor (Homo sapiens, UniProt P11473).
T3 sequence (P11473 whole entry): T1 sequence (whole entry)
The experiment can be described thus: Agonist activity at human VDR expressed in human HCT116 cells co-expressing VDRE assessed as XDR3 transcriptional activity after 24 hrs by luciferase reporter gene assay. The class given is cell-based, HCT-116. Summed up: as §1

Turning to `O=C(/C=C(O)/C=C/c1ccc(O)cc1F)/C=C/c1ccc(O)cc1F`, the outcome in experiment [1] and in experiment [2] was inactive.

`COc1cc(CCC(=O)/C=C(\O)CCc2cc(F)c(O)c(OC)c2)cc(F)c1O`: the result in experiment [1] and in experiment [2] was inactive.

For `COc1cc(/C=C/C(=O)/C=C(O)/C=C/c2cc(F)c(O)c(OC)c2)cc(F)c1O`, the outcome in experiment [2] was Active.

As for `COc1cc(CCC(=O)/C=C(\O)CCc2ccc(O)c(OC)c2)ccc1O`, the outcome in experiment [2] was Active.

Regarding `O=C(/C=C(O)/C=C/c1ccc(O)c(Cl)c1)/C=C/c1ccc(O)c(Cl)c1`, the result in experiment [3], in experiment [1] and in experiment [2] was Active.

For the compound `COc1cc(/C=C/C(=O)/C=C(O)/C=C/c2cc(Br)c(O)c(OC)c2)cc(Br)c1O`, the result in experiment [3], in experiment [4], in experiment [5], in experiment [1] and in experiment [2] was Active.

On to `O=C(/C=C(\O)CCc1ccc(O)cc1F)CCc1ccc(O)cc1F`, for which the result in experiment [1] and in experiment [2] was inactive.

As to `COc1cc(/C=C/C(=O)/C=C(O)/C=C/c2cc(Cl)c(O)c(OC)c2)cc(Cl)c1O`, the outcome in experiment [3], in experiment [1] and in experiment [2] was Active.

For `COc1cc(/C=C/C(=O)CC(=O)/C=C/c2ccc(O)c(OC)c2)ccc1O` [CURCUMIN], the result in experiment [4], in experiment [5] and in experiment [1] was Active. Besides, on Vitamin D3 receptor, the concentration for a half-maximal effect (EC50) came out at 20 µM.

Regarding `O=C(/C=C(O)/C=C/c1ccc(O)c(Br)c1)/C=C/c1ccc(O)c(Br)c1`, the outcome in experiment [3], in experiment [1] and in experiment [2] was Active.

For `COc1cc(/C=C/C(=O)/C=C(O)/C=C/c2cc(I)c(O)c(OC)c2)cc(I)c1O`, the outcome in experiment [3], in experiment [4], in experiment [5], in experiment [1] and in experiment [2] was Active.

For `O=C(/C=C(O)/C=C/c1ccc(O)c(OC(F)(F)F)c1)/C=C/c1ccc(O)c(OC(F)(F)F)c1`, the result in experiment [3], in experiment [4], in experiment [5], in experiment [1] and in experiment [2] was Active.
